Assays:
Format in all cases: functional
[1] = test system: Tetranychus urticae; experiment: Acaricidal activity against adult Tetranychus urticae (two-spotted spider mite) in leaves of cowpea plant assessed as number of unhatched eggs at 50 ug/mL at 25 degC measured after 10 days (reference value: 0%)
[2] = test system: Tetranychus urticae; experiment: Acaricidal activity against adult Tetranychus urticae (two-spotted spider mite) in leaves of cowpea plant assessed as number of unhatched eggs at 100 ug/mL at 25 degC measured after 10 days (reference value: 0%)
[3] = test system: Tetranychus urticae; experiment: Acaricidal activity against adult Tetranychus urticae (two-spotted spider mite) in leaves of cowpea plant assessed as mortality at 10 ug/mL at 25 degC measured after 3 days (reference value: 0%); settings: 72 h
[4] = test system: Tetranychus urticae; experiment: Acaricidal activity against adult Tetranychus urticae (two-spotted spider mite) in leaves of cowpea plant assessed as mortality at 2 ug/mL at 25 degC measured after 3 days (reference value: 0%); settings: 72 h
[5] = test system: Tetranychus urticae; experiment: Acaricidal activity against adult Tetranychus urticae (two-spotted spider mite) in leaves of cowpea plant assessed as mortality at 30 ug/mL at 25 degC measured after 3 days (reference value: 0%); settings: 72 h
[6] = test system: Tetranychus urticae; experiment: Acaricidal activity against adult Tetranychus urticae (two-spotted spider mite) in leaves of cowpea plant assessed as mortality at 50 ug/mL at 25 degC measured after 3 days (reference value: 0%); settings: 72 h
[7] = test system: Tetranychus urticae; experiment: Acaricidal activity against adult Tetranychus urticae (two-spotted spider mite) in leaves of cowpea plant assessed as mortality at 100 ug/mL at 25 degC measured after 3 days (reference value: 0%); settings: 72 h
[8] = test system: Caenorhabditis elegans; experiment: Nematocidal activity against Caenorhabditis elegans assessed as immobilized rate at 2 ug/mL at 25 degC for 15 hr (reference value: 5.3 to 6.8%)
[9] = test system: Caenorhabditis elegans; experiment: Nematocidal activity against Caenorhabditis elegans assessed as immobilized rate at 10 ug/mL at 25 degC for 15 hr (reference value: 5.3 to 6.8%)
In short: (§1)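 Compounds were prepared as 0.1% MeOH solutions and diluted 10-fold in water to give 100 μg/mL test solutions. Immobilized and total C. elegans were counted under a stereomicroscope. Result is % immobilized of all nematodes tested.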

[10] = test system: Caenorhabditis elegans; experiment: Nematocidal activity against Caenorhabditis elegans assessed as immobilized rate at 30 ug/mL at 25 degC for 15 hr (reference value: 5.3 to 6.8%)
[11] = test system: Caenorhabditis elegans; experiment: Nematocidal activity against Caenorhabditis elegans assessed as immobilized rate at 50 ug/mL at 25 degC for 15 hr (reference value: 5.3 to 6.8%); in short: as §1
[12] = test system: Caenorhabditis elegans; experiment: Nematocidal activity against Caenorhabditis elegans assessed as immobilized rate at 100 ug/mL at 25 degC for 15 hr (reference value: 5.3 to 6.8%); in short: as §1
[13] = test system: Tetranychus urticae; experiment: Acaricidal activity against adult Tetranychus urticae (two-spotted spider mite) in leaves of cowpea plant assessed as number of unhatched eggs at 2 ug/mL at 25 degC measured after 10 days (reference value: 0%)
[14] = test system: Tetranychus urticae; experiment: Acaricidal activity against adult Tetranychus urticae (two-spotted spider mite) in leaves of cowpea plant assessed as number of unhatched eggs at 10 ug/mL at 25 degC measured after 10 days (reference value: 0%)
[15] = test system: Tetranychus urticae; experiment: Acaricidal activity against adult Tetranychus urticae (two-spotted spider mite) in leaves of cowpea plant assessed as number of unhatched eggs at 30 ug/mL at 25 degC measured after 10 days (reference value: 0%)

Structure (SMILES) | Activity [1] [%] | Activity [2] [%] | mortality at 10 µg/mL [3] [%] | mortality at 2 µg/mL [4] [%] | mortality at 30 µg/mL [5] [%] | mortality at 50 µg/mL [6] [%] | mortality at 100 µg/mL [7] [%] | Activity [8] [%] | Activity [9] [%] | Activity [10] [%] | Activity [11] [%] | Activity [12] [%] | Activity [13] [%] | Activity [14] [%] | Activity [15] [%]
C/C1=C\C[C@@H]2C[C@@H](C[C@]3(C=C[C@H](C)[C@@H](C4CCCCC4)O3)O2)OC(=O)c2cc(C)c(O)cc2/C=C/C=C/[C@H](C)[C@@H]1O | 37.6 | 56.7 | 77.1 | 45.2 | 92.5 | 100 | 100 | 13.5 | 49.2 | 81.4 | 100 | 100 | 0 | 12.1 | 19.8
C/C1=C\C[C@@H]2C[C@@H](C[C@]3(C[C@@H](O)[C@H](C)[C@@H](C4CCCCC4)O3)O2)OC(=O)c2cc(C)c(O)cc2/C=C/C=C/[C@H](C)[C@@H]1O | 43.7 | 59.8 | 75.6 | 43.9 | 96.4 | 100 | 100 | 43.7 | 92.7 | 100 | 100 | 100 | 0 | 13.9 | 23.5
CO[C@H]1C[C@H](O[C@H]2[C@H](C)O[C@@H](O[C@@H]3/C(C)=C/C[C@@H]4C[C@@H](C[C@]5(C=C[C@H](C)[C@@H](C6CCCCC6)O5)O4)OC(=O)[C@@H]4C=C(C)[C@@H](O)[C@H]5OC/C(=C\C=C\[C@@H]3C)[C@]54O)C[C@@H]2OC)O[C@@H](C)[C@@H]1O [DORAMECTIN] | 21.5 | 47.4 | 62.9 | 26.8 | 86.5 | 100 | 100 | 45.3 | 86.5 | 100 | 100 | 100 | 0 | 0 | 8.9
